# Legend:
# Type in all cases: functional
# Staphylococcus aureus [1] = test: Antimicrobial activity against Staphylococcus aureus isolate 934324 after 24 hrs by broth microdilution method; details: isolate 934324, 24 h
# Summary of the method: (§1)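 Broth microdilution following NCCLS M7-A4; ATCC strains and clinical isolates from a provincial hospital.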
# Staphylococcus aureus [2] = test: Antimicrobial activity against Staphylococcus aureus isolate 68/8684 after 24 hrs by broth microdilution method; details: isolate 68/8684, 24 h; summary of the method: as §1
# Staphylococcus aureus [3] = test: Antimicrobial activity against Staphylococcus aureus isolate RN1030 after 24 hrs by broth microdilution method; details: isolate RN1030, 24 h
# Summary of the method: (§2)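 Broth microdilution following NCCLS M7-A4, using ATCC strains and clinical isolates from a provincial hospital.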
# Staphylococcus aureus [4] = test: Antimicrobial activity against Staphylococcus aureus isolate RN1024 after 24 hrs by broth microdilution method; details: isolate RN1024, 24 h; summary of the method: as §2
# Staphylococcus aureus [5] = test: Antimicrobial activity against Staphylococcus aureus isolate 934387 after 24 hrs by broth microdilution method; details: isolate 934387, 24 h; summary of the method: as §2
# Staphylococcus aureus [6] = test: Antimicrobial activity against Staphylococcus aureus isolate CARTER 37 after 24 hrs by broth microdilution method; details: isolate CARTER 37, 24 h; summary of the method: as §2
# Staphylococcus aureus [7] = test: Antimicrobial activity against Staphylococcus aureus isolate 306 after 24 hrs by broth microdilution method; details: isolate 306, 24 h; summary of the method: as §1
# Staphylococcus aureus [8] = test: Antimicrobial activity against Staphylococcus aureus isolate Ealing 32 after 24 hrs by broth microdilution method; details: isolate Ealing 32, 24 h; summary of the method: as §1
# Staphylococcus aureus [9] = test: Antimicrobial activity against Staphylococcus aureus isolate MN 1255 after 24 hrs by broth microdilution method; details: isolate MN 1255, 24 h; summary of the method: as §1
# Staphylococcus aureus [10] = test: Antimicrobial activity against Staphylococcus aureus isolate 929003 after 24 hrs by broth microdilution method; details: isolate 929003, 24 h; summary of the method: as §1
# Streptococcus pyogenes [11] = test: Antimicrobial activity against Streptococcus pyogenes 1308007P after 24 hrs by broth microdilution method; summary of the method: as §1
# Staphylococcus aureus [12] = test: Antimicrobial activity against Staphylococcus aureus isolate CL 938 after 24 hrs by broth microdilution method; details: isolate CL 938, 24 h; summary of the method: as §1
# Staphylococcus aureus [13] = test: Antimicrobial activity against Staphylococcus aureus isolate MILES HALL after 24 hrs by broth microdilution method; summary of the method: as §2
# Haemophilus influenzae [14] = test: Antimicrobial activity against AcrA-deficient Haemophilus influenzae H128 after 24 hrs by broth microdilution method; details: H128, 24 h; summary of the method: as §1
# Staphylococcus aureus [15] = test: Antimicrobial activity against Staphylococcus aureus WCUH29 after 24 hrs by broth microdilution method; details: WCUH29, 24 h; summary of the method: as §1
# Staphylococcus aureus [16] = test: Antimicrobial activity against Staphylococcus aureus OXFORD after 24 hrs by broth microdilution method; summary of the method: as §2
# Staphylococcus aureus [17] = test: Antimicrobial activity against Staphylococcus aureus isolate CL 939 after 24 hrs by broth microdilution method; details: isolate CL 939, 24 h; summary of the method: as §2
# Staphylococcus aureus [18] = test: Antimicrobial activity against Staphylococcus aureus isolate 929035 after 24 hrs by broth microdilution method; details: isolate 929035, 24 h; summary of the method: as §1
# Staphylococcus aureus [19] = test: Antimicrobial activity against Staphylococcus aureus isolate Ealing 23 after 24 hrs by broth microdilution method; details: isolate Ealing 23, 24 h; summary of the method: as §2
# Staphylococcus aureus [20] = test: Antimicrobial activity against Staphylococcus aureus isolate PAV 5 after 24 hrs by broth microdilution method; details: isolate PAV 5, 24 h; summary of the method: as §1
# Streptococcus pneumoniae [21] = test: Antimicrobial activity against Streptococcus pneumoniae ERY2 after 24 hrs by broth microdilution method; details: ERY2, 24 h; summary of the method: as §1
# Staphylococcus aureus [22] = test: Antimicrobial activity against Staphylococcus aureus isolate RUSSELL after 24 hrs by broth microdilution method; summary of the method: as §2
# Staphylococcus aureus [23] = test: Antimicrobial activity against Staphylococcus aureus isolate RN4220 pmz1 after 24 hrs by broth microdilution method; details: isolate RN4220 pmz1, 24 h; summary of the method: as §2
# Staphylococcus aureus [24] = test: Antimicrobial activity against Staphylococcus aureus isolate A53 after 24 hrs by broth microdilution method; details: isolate A53, 24 h; summary of the method: as §2
# Staphylococcus aureus [25] = test: Antimicrobial activity against Staphylococcus aureus isolate 934335 after 24 hrs by broth microdilution method; details: isolate 934335, 24 h; summary of the method: as §1
# Haemophilus influenzae [26] = test: Antimicrobial activity against Haemophilus influenzae Q1 after 24 hrs by broth microdilution method; details: Q1, 24 h; summary of the method: as §1
# Staphylococcus aureus [27] = test: Antimicrobial activity against Staphylococcus aureus isolate Smith ATCC 13709 after 24 hrs by broth microdilution method; details: isolate Smith ATCC 13709, 24 h; summary of the method: as §2
# Staphylococcus aureus [28] = test: Antimicrobial activity against Staphylococcus aureus isolate NEQAS 4026 after 24 hrs by broth microdilution method; details: isolate NEQAS 4026, 24 h; summary of the method: as §1
# Staphylococcus aureus [29] = test: Antimicrobial activity against Staphylococcus aureus isolate NEQAS 4158 after 24 hrs by broth microdilution method; details: isolate NEQAS 4158, 24 h; summary of the method: as §1
# Streptococcus pneumoniae [30] = test: Antimicrobial activity against Streptococcus pneumoniae N1387 after 24 hrs by broth microdilution method; details: N1387, 24 h; summary of the method: as §1
# Staphylococcus aureus [31] = test: Antimicrobial activity against Staphylococcus aureus isolate F89 after 24 hrs by broth microdilution method; details: isolate F89, 24 h; summary of the method: as §1
# Enterococcus faecalis = test: Antimicrobial activity against Enterococcus faecalis Isolate 1 after 24 hrs by broth microdilution method; details: Isolate 1, 24 h; summary of the method: as §1
# Staphylococcus aureus [32] = test: Antimicrobial activity against Staphylococcus aureus isolate 934334 after 24 hrs by broth microdilution method; details: isolate 934334, 24 h; summary of the method: as §1
# Staphylococcus aureus [33] = test: Antimicrobial activity against Staphylococcus aureus isolate OGA833 after 24 hrs by broth microdilution method; details: isolate OGA833, 24 h; summary of the method: as §1
# Staphylococcus aureus [34] = test: Antimicrobial activity against Staphylococcus aureus isolate CL 1033 after 24 hrs by broth microdilution method; details: isolate CL 1033, 24 h; summary of the method: as §1
# Moraxella catarrhalis = test: Antimicrobial activity against Moraxella catarrhalis 1502 after 24 hrs by broth microdilution method; details: Moraxella catarrhalis, 1502, 24 h; summary of the method: as §1
# Streptococcus pneumoniae [35] = test: Antimicrobial activity against Streptococcus pneumoniae 1629 after 24 hrs by broth microdilution method; details: Streptococcus pneumoniae, 1629, 24 h; summary of the method: as §1
# Escherichia coli = test: Antimicrobial activity against Escherichia coli isolate 3 after 24 hrs by broth microdilution method; details: isolate 3, 24 h; summary of the method: as §1
# Haemophilus influenzae [36] = test: Antimicrobial activity against Haemophilus influenzae H128 after 24 hrs by broth microdilution method; details: H128, 24 h; summary of the method: as §1
# Staphylococcus aureus [37] = test: Antimicrobial activity against Staphylococcus aureus ATCC 29213 after 24 hrs by broth microdilution method; details: ATCC 29213, 24 h; summary of the method: as §1
# Enterococcus faecium = test: Antimicrobial activity against Enterococcus faecium X7501 after 24 hrs by broth microdilution method; details: X7501, 24 h; summary of the method: as §1
# Staphylococcus aureus [38] = test: Antimicrobial activity against Staphylococcus aureus isolate SWEETING after 24 hrs by broth microdilution method; summary of the method: as §2
# Streptococcus pyogenes [39] = test: Antimicrobial activity against Streptococcus pyogenes 1307006P after 24 hrs by broth microdilution method; summary of the method: as §1
structure (smiles),measurement,setting,value
CC1(C)S[C@@H]2[C@H](NC(=O)[C@H](N)c3ccc(O)cc3)C(=O)N2[C@H]1C(=O)O [AMOXICILLIN],MIC,Staphylococcus aureus [1],> 16 µg/mL
same,MIC,Staphylococcus aureus [2],> 16 µg/mL
same,MIC,Staphylococcus aureus [3],> 16 µg/mL
same,MIC,Staphylococcus aureus [4],> 16 µg/mL
same,MIC,Staphylococcus aureus [5],> 16 µg/mL
same,MIC,Staphylococcus aureus [6],0.25 µg/mL
same,MIC,Staphylococcus aureus [7],> 16 µg/mL
same,MIC,Staphylococcus aureus [8],1 µg/mL
same,MIC,Staphylococcus aureus [9],> 16 µg/mL
same,MIC,Staphylococcus aureus [10],> 16 µg/mL
same,MIC,Streptococcus pyogenes [11],≤ 0.06 µg/mL
same,MIC,Staphylococcus aureus [12],> 16 µg/mL
same,MIC,Staphylococcus aureus [13],0.25 µg/mL
same,MIC,Haemophilus influenzae [14],64 µg/mL
same,MIC,Staphylococcus aureus [15],64 µg/mL
same,MIC,Staphylococcus aureus [16],0.125 µg/mL
same,MIC,Staphylococcus aureus [17],2 µg/mL
same,MIC,Staphylococcus aureus [18],> 16 µg/mL
same,MIC,Staphylococcus aureus [19],0.5 µg/mL
same,MIC,Staphylococcus aureus [20],> 16 µg/mL
same,MIC,Streptococcus pneumoniae [21],≤ 0.06 µg/mL
same,MIC,Staphylococcus aureus [22],> 16 µg/mL
same,MIC,Staphylococcus aureus [23],0.125 µg/mL
same,MIC,Staphylococcus aureus [24],0.125 µg/mL
same,MIC,Staphylococcus aureus [25],> 16 µg/mL
same,MIC,Haemophilus influenzae [26],0.25 µg/mL
same,MIC,Staphylococcus aureus [27],0.125 µg/mL
same,MIC,Staphylococcus aureus [28],> 16 µg/mL
same,MIC,Staphylococcus aureus [29],> 16 µg/mL
same,MIC,Streptococcus pneumoniae [30],2 µg/mL
same,MIC,Staphylococcus aureus [31],2 µg/mL
same,MIC,Enterococcus faecalis,0.5 µg/mL
same,MIC,Staphylococcus aureus [32],> 16 µg/mL
same,MIC,Staphylococcus aureus [33],> 16 µg/mL
same,MIC,Staphylococcus aureus [34],> 16 µg/mL
same,MIC,Moraxella catarrhalis,≤ 0.06 µg/mL
same,MIC,Streptococcus pneumoniae [35],≤ 0.06 µg/mL
same,MIC,Escherichia coli,1 µg/mL
same,MIC,Haemophilus influenzae [36],32 µg/mL
same,MIC,Staphylococcus aureus [37],1 µg/mL
same,MIC,Enterococcus faecium,16 µg/mL
same,MIC,Staphylococcus aureus [38],0.125 µg/mL
same,MIC,Streptococcus pyogenes [39],≤ 0.06 µg/mL
